Tests used:
TZM = assay: Cytotoxicity against human TZM-bl cells incubated for 3 days by MTS assay; assay type: cell-based; settings: 72 h
[1] = test system: Human immunodeficiency virus 1; assay: Antiviral activity against HIV1 HXB2 infected in human TZM-bl cells preincubated for 30 min followed by viral infection and measured after 3 days by luciferase based assay; assay type: functional, organism-based; settings: Human immunodeficiency virus 1, M:B_HXB2R
Procedure, shortened: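 Single-cycle pseudovirus carrying HXB2 Env (CXCR4-tropic), made in HEK293T by co-transfecting an Env-deleted backbone (pSG3Δenv or pNL4-3.Luc.R-E-) with an Env plasmid. TZM-bl cells were seeded at 1 × 10^4/well and grown overnight. Virus was pretreated with graded compound concentrations, then added. Cells were washed and lysed, and IC50 was taken from percent inhibition.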

| SMILES | CC50 (TZM) [µM] | IC50 [1] [µM] |
| --- | --- | --- |
| NC[C@@H](NC(=O)c1ccc(-c2ccc(C(F)(F)F)cn2)[nH]1)c1ncc(CO)s1 | > 122 | 0.96 |
| CC(C)(N)[C@H](NC(=O)c1ccc(-c2ccc(C(F)(F)F)cn2)[nH]1)c1nc(CO)cs1 | 59 | 0.58 |
| NC[C@H](NC(=O)c1ccc(-c2ccc(Cl)cn2)[nH]1)c1ncc(CO)s1 | 142 | 2.7 |
| NC[C@@H](NC(=O)c1ccc(-c2ccc(C(F)(F)F)nc2)[nH]1)c1nc(CO)cs1 | – | 12.7 |
| Cc1cc(-c2ccc(C(F)(F)F)cn2)[nH]c1C(=O)N[C@H](c1ncc(CO)s1)C(C)(C)N | 37.5 | 0.43 |
| NC[C@@H](NC(=O)c1ccc(-c2ccc(F)cn2)[nH]1)c1nc(CO)cs1 | – | > 11 |
| Cc1cc(-c2ccc(Cl)cn2)[nH]c1C(=O)N[C@@H](CN)c1ncc(CO)s1 | 95 | 2.4 |
| NC[C@@H](NC(=O)c1ccc(-c2ccc(C(F)(F)F)cn2)[nH]1)c1nc(CO)cs1 | 94.3 | 0.59 |
| Cc1ccc(-c2ccc(C(=O)N[C@H](CN)c3nc(CO)cs3)[nH]2)nc1 | – | 9.6 |
| Cc1cc(-c2ccc(C(F)(F)F)cn2)[nH]c1C(=O)N[C@@H](c1ncc(CO)s1)C(C)(C)N | 35.3 | 0.6 |
| Cc1cc(-c2ccc(C(F)(F)F)cn2)[nH]c1C(=O)N[C@@H](CN)c1nc(CO)cs1 | 85 | – |
| NC[C@@H](NC(=O)c1ccc(-c2ccc(Cl)cn2)[nH]1)c1nc(CO)cs1 | > 132 | 5 |
| Cc1cc(-c2ccc(C(F)(F)F)cn2)[nH]c1C(=O)N[C@H](CN)c1ncc(CO)s1 | 92.8 | – |
| NC[C@H](NC(=O)c1ccc(-c2ccc(C(F)(F)F)cn2)[nH]1)c1ncc(C(O)CO)s1 (some centres not stated) | > 113 | 5.9 |
| CC(C)(N)[C@H](NC(=O)c1ccc(-c2ccc(C(F)(F)F)cn2)[nH]1)c1ncc(CO)s1 | 42.4 | 0.5 |
| Cc1cc(-c2ccc(Cl)cn2)[nH]c1C(=O)N[C@H](CN)c1ncc(CO)s1 | 98.3 | 1.2 |
| CC(C)(N)[C@@H](NC(=O)c1ccc(-c2ccc(C(F)(F)F)cn2)[nH]1)c1nc(CO)cs1 | 61 | 1.7 |

| SMILES | CC50 (TZM) [µM] | IC50 [1] [µM] |
| --- | --- | --- |
| NC[C@@H](NC(=O)c1ccc(-c2ccc(C(F)(F)F)cn2)[nH]1)c1nc(CCO)cs1 | 100 | 1.7 |
| NC[C@@H](NC(=O)c1ccc(-c2ncc(Cl)cn2)[nH]1)c1nc(CO)cs1 | – | > 15.8 |
| NC[C@H](NC(=O)c1ccc(-c2ccc(F)cn2)[nH]1)c1nc(CO)cs1 | > 138 | > 11 |
| COc1cc(-c2ccc(C(=O)N[C@H](CN)c3nc(CO)cs3)[nH]2)ccn1 | – | > 11 |
| NC[C@H](NC(=O)c1ccc(-c2ccc(Cl)cn2)[nH]1)c1nc(CO)cs1 | – | 1.7 |
| NC[C@H](NC(=O)c1ccc(-c2ccc(C(F)(F)F)cn2)[nH]1)c1nc(CO)c(CO)s1 | – | > 13 |
| CC(C)(N)[C@@H](NC(=O)c1ccc(-c2ccc(C(F)(F)F)cn2)[nH]1)c1ncc(CO)s1 | 74 | 0.52 |
| NC[C@@H](NC(=O)c1ccc(-c2ccc(Cl)cn2)[nH]1)c1ncc(CO)s1 | 144 | 0.85 |
| Cc1ccc(-c2ccc(C(=O)N[C@@H](CN)c3nc(CO)cs3)[nH]2)nc1 | > 140 | > 11 |
| NC[C@@H](NC(=O)c1ccc(-c2ccc(C(F)(F)F)cn2)[nH]1)c1ncc(C(O)CO)s1 (some centres not stated) | – | 2.1 |
| NC[C@H](NC(=O)c1ccc(-c2ccc(C(F)(F)F)cn2)[nH]1)c1nc(CO)cs1 | 77.9 | 0.3 |
| NC[C@H](NC(=O)c1ccc(-c2ccc(C(F)(F)F)cn2)[nH]1)c1ncc(CO)s1 | – | 1.2 |
| NC[C@H](NC(=O)c1ccc(-c2ccc(C(F)(F)F)nn2)[nH]1)c1nc(CO)cs1 | – | > 12 |
| NC[C@H](NC(=O)c1ccc(-c2ccc(C(F)(F)F)cn2)[nH]1)c1nc(CCO)cs1 | 91 | 0.76 |
| NC[C@@H](NC(=O)c1ccc(-c2ccc(C(F)(F)F)cn2)[nH]1)c1nc(C(O)CO)cs1 (some centres not stated) | – | 5.2 |
| NC[C@@H](NC(=O)c1ccc(-c2ccc(Cl)nc2)[nH]1)c1nc(CO)cs1 | – | > 11 |
